# Measurements from ChEMBL document CHEMBL5696442, “Discovery of type II inhibitors of TGFβ-activated kinase 1 (TAK1) and mitogen-activated protein kinase kinase kinase kinase 2 (MAP4K2)” (J Med Chem, 2015).
# Columns and labels:
# Format in all cases: cell-based
# [1] = target: T1, Serine/threonine-protein kinase Nek9 (Homo sapiens) (UniProt Q8TD19); test: Inhibition of NEK9 Lys1 labeling site harbouring RTEDDSLVVWKEVDLTR in human A-375 cells at 0.5 uM by KiNativ Profiling analysis relative to control
# T1 sequence (whole entry): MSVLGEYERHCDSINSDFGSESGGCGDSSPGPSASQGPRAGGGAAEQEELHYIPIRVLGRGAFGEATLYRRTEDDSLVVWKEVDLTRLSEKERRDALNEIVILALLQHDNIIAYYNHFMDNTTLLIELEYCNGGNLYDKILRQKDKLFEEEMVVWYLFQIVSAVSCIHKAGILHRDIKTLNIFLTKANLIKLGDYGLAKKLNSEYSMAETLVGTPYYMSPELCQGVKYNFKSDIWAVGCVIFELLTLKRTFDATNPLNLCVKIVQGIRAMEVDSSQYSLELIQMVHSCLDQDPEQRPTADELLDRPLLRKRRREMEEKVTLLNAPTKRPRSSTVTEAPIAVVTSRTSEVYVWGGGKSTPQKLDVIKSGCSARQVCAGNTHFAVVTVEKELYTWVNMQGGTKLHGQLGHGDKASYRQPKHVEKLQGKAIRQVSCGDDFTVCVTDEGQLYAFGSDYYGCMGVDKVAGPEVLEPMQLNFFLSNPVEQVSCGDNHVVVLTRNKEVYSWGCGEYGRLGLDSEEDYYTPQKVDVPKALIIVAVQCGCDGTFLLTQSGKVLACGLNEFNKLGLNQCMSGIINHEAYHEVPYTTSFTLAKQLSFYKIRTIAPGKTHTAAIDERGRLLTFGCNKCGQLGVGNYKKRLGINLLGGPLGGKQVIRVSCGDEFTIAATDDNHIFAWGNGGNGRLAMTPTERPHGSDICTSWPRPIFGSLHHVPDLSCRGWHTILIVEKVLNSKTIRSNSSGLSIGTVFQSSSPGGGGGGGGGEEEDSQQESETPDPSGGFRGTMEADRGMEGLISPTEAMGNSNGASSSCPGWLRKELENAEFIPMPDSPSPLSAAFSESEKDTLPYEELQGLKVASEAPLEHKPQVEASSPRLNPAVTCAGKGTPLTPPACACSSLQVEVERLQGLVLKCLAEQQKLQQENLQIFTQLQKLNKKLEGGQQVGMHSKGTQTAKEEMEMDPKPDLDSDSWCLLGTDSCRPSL
# [2] = target: T2, Aurora kinase A (Homo sapiens) (UniProt O14965); test: Inhibition of AurA Lys2 labeling site in human A-375 cells at 5 uM by KiNativ Profiling analysis relative to control
# T2 sequence (whole entry): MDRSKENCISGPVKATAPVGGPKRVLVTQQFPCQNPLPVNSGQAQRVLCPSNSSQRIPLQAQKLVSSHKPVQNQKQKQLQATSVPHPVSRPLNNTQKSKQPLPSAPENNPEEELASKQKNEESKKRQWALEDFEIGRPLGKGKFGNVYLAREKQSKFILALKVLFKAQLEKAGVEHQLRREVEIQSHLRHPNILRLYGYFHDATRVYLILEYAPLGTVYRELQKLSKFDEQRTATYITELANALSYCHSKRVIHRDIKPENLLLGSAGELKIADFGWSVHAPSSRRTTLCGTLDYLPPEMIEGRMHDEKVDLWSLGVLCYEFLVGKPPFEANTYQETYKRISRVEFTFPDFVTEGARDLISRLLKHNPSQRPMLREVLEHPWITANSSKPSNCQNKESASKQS
# Procedure, shortened: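 Live A375 melanoma cells were treated with compound at 5 or 0.5 μM, then lysed. The lysates were labeled with a lysine-reactive ATP or ADP-biotin probe. Kinase protection from probe labeling was measured by KiNativ.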
# [3] = target: Calcium/calmodulin-dependent protein kinase type 1 (Homo sapiens) (UniProt Q14012); test: Inhibition of CAMK1 alpha Lys1 labeling site in human A-375 cells at 0.5 uM by KiNativ Profiling analysis relative to control
# Chain of Calcium/calmodulin-dependent protein kinase type 1 (Homo sapiens) (Q14012 whole entry, looked up): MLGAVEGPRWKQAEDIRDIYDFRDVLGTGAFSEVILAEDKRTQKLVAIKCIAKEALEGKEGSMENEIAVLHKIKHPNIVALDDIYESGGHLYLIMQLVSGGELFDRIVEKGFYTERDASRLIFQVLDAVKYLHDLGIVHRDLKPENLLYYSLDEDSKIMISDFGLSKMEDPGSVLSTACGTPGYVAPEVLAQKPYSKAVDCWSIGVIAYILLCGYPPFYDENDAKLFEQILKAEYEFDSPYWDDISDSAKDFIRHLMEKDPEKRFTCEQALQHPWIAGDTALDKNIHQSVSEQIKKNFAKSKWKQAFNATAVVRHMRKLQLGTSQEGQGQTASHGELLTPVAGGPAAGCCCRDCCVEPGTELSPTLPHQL
# Procedure, shortened: (§1)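 Intact A375 melanoma cells were treated with compound at 5 or 0.5 μM, then lysed. Lysate kinases were labeled with a lysine-reactive ATP or ADP-biotin probe (KiNativ). Inhibition is read as protection of each kinase labeling site from probe labeling.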
# [4] = target: Tyrosine-protein kinase ABL2 (Homo sapiens, UniProt P42684); test: Inhibition of ARG Lys1 labeling site in human A-375 cells at 5 uM by KiNativ Profiling analysis relative to control; procedure, shortened: as §1
# Chain of Tyrosine-protein kinase ABL2 (P42684 whole entry): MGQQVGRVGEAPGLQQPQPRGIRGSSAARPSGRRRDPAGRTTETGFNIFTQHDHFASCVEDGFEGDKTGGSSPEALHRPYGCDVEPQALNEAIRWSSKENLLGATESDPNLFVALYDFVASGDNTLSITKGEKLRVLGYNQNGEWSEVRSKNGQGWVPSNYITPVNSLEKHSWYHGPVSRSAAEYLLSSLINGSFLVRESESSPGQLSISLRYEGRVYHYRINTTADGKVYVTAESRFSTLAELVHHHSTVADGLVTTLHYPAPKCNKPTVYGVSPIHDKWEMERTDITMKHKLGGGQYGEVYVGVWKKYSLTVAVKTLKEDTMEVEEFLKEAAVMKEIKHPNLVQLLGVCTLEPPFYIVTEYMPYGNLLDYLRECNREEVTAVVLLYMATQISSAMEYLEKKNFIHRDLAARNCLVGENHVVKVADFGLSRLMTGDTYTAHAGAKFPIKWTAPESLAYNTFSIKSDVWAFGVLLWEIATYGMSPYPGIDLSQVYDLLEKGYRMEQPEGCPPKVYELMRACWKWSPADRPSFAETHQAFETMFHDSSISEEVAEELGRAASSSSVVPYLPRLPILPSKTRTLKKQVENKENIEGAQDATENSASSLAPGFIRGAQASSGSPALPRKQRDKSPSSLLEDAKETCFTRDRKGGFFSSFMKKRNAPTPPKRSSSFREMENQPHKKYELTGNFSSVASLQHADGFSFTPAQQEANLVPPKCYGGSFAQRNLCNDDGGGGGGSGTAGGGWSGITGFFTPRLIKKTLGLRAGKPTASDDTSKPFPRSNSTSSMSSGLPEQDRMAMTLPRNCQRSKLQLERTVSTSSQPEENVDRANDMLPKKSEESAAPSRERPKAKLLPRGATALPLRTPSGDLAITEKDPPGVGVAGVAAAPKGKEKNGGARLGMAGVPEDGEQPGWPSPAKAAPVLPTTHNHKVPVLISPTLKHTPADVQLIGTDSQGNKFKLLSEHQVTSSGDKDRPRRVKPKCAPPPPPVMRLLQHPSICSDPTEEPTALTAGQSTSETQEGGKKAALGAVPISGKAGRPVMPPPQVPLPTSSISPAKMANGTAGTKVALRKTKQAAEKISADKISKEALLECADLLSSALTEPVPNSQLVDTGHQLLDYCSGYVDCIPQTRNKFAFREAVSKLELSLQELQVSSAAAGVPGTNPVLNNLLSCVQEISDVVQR
# [5] = target: Tyrosine-protein kinase Fer (Homo sapiens, UniProt P16591); test: Inhibition of FER Lys1 labeling site in human A-375 cells at 0.5 uM by KiNativ Profiling analysis relative to control
# Chain of Tyrosine-protein kinase Fer (P16591 whole entry, looked up): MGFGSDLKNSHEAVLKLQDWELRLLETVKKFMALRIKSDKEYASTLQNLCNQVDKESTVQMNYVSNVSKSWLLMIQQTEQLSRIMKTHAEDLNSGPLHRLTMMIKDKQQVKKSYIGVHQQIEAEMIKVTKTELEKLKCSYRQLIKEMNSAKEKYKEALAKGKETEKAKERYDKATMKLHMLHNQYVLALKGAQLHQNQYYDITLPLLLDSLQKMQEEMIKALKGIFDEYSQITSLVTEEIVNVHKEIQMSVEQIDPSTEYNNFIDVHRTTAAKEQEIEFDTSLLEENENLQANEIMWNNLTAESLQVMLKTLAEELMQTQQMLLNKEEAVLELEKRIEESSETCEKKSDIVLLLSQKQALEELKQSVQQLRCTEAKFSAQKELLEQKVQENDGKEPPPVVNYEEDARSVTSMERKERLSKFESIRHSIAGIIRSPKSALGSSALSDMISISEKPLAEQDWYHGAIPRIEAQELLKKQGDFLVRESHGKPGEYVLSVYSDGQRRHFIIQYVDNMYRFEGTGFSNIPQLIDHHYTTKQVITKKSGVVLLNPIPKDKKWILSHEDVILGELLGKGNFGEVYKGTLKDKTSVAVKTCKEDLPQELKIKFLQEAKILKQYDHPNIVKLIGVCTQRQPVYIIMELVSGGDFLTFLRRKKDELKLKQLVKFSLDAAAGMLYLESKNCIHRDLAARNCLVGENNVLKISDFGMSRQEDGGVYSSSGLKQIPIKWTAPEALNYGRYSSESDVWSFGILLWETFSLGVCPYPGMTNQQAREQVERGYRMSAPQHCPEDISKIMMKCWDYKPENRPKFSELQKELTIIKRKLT
# [6] = target: Serine/threonine-protein kinase 26 (Homo sapiens) (UniProt Q9P289); test: Inhibition of MST4 Lys2 labeling site in human A-375 cells at 0.5 uM by KiNativ Profiling analysis relative to control
# Chain of Serine/threonine-protein kinase 26 (Homo sapiens) (Q9P289 2-416 limits assumed): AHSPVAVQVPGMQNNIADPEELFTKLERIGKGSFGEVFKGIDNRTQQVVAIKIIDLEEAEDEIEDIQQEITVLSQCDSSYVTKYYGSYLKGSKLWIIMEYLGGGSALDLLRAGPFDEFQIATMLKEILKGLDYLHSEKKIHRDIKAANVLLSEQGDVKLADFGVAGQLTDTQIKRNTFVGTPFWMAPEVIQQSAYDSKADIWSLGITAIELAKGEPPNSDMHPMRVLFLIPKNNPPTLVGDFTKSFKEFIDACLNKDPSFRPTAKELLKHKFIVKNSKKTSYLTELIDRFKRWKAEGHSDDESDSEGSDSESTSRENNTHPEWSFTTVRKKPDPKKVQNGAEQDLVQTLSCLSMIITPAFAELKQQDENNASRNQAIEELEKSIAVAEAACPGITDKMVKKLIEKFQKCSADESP
# [7] = target: Interferon-induced, double-stranded RNA-activated protein kinase (Homo sapiens) (UniProt P19525); test: Inhibition of PKR Lys2 labeling site in human A-375 cells at 0.5 uM by KiNativ Profiling analysis relative to control
# Chain of Interferon-induced, double-stranded RNA-activated protein kinase (Homo sapiens) (P19525 whole entry): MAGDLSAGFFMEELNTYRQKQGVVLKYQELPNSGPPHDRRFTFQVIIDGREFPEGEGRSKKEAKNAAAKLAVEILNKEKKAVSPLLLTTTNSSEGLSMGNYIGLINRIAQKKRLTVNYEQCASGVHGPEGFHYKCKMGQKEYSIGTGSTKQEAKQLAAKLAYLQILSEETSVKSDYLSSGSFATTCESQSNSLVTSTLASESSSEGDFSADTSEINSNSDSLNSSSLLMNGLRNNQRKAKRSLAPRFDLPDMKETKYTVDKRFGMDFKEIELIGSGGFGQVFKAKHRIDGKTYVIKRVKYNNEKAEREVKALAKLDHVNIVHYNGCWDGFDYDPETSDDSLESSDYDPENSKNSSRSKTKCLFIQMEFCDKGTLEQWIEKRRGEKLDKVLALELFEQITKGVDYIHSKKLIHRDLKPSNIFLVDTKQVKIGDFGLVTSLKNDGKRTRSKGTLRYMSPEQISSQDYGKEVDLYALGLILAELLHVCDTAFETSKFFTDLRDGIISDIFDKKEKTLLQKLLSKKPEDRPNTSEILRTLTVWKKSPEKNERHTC
# [8] = target: Cyclin-dependent kinase 1 (Homo sapiens) (UniProt P06493); test: Inhibition of CDC2 Lys2 labeling site harbouring DLKPQNLLIDDKGTIK in human A-375 cells at 0.5 uM by KiNativ Profiling analysis relative to control
# Chain of Cyclin-dependent kinase 1 (Homo sapiens) (P06493 whole entry, looked up): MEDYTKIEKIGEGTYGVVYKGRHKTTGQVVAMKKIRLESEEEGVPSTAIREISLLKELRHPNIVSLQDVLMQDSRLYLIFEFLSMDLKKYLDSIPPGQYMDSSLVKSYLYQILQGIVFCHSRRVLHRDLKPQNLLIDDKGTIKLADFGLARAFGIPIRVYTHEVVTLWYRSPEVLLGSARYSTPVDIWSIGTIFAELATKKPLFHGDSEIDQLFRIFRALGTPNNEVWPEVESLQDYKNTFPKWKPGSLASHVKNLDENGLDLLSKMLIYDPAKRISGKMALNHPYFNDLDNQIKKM
# Procedure, shortened: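 Live A375 melanoma cells were treated with compound at 5 or 0.5 μM. The cells were then lysed, and the lysates were labeled with a lysine-reactive ATP or ADP-biotin acyl probe (KiNativ). Inhibition is the compound's protection of each kinase labeling-site peptide from probe labeling, relative to untreated control.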
# [9] = target: Phosphatidylinositol 4-kinase beta (Homo sapiens) (UniProt Q9UBF8); test: Inhibition of PI4KB ATP labeling site harbouring VPHTQAVVLNSKDK in human A-375 cells at 5 uM by KiNativ Profiling analysis relative to control
# Chain of Phosphatidylinositol 4-kinase beta (Homo sapiens) (Q9UBF8 2-816 limits assumed): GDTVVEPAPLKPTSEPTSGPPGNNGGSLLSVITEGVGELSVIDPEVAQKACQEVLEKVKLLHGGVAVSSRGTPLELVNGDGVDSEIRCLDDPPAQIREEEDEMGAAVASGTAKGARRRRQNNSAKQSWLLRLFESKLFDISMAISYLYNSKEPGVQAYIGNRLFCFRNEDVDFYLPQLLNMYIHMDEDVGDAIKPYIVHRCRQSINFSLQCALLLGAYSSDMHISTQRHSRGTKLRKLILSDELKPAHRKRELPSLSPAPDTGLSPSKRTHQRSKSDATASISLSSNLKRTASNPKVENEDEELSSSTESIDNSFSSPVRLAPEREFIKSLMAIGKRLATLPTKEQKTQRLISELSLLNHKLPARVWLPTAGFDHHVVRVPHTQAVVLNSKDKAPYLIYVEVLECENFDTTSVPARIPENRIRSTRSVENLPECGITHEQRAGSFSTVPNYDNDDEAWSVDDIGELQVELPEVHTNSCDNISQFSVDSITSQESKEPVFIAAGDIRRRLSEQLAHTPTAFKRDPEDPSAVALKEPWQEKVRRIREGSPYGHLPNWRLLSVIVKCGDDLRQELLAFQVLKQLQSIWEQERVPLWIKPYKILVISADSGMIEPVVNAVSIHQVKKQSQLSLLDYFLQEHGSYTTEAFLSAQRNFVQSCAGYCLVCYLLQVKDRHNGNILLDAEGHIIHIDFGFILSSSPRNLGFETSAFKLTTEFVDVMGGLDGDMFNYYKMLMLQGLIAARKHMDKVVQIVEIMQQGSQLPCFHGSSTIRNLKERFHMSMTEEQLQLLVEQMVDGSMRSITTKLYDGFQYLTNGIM
smiles,measurement,setting,value
CCN1CCN(Cc2ccc(NC(=O)c3ccc(C)c(/C=C/c4cnc5[nH]ccc5c4OC)c3)cc2C(F)(F)F)CC1,inhibition,[1],7%
same,inhibition,[2],19.3%
same,inhibition,[3],37%
same,inhibition,[4],> 90%
same,inhibition,[5],30%
same,inhibition,[6],9.8%
same,inhibition,[7],-9.6%
same,inhibition,[8],6.3%
same,inhibition,[9],-6.8%
CCN1CCN(Cc2ccc(NC(=O)c3ccc(C)c(Oc4ccnc5[nH]ccc45)c3)cc2C(F)(F)F)CC1,inhibition,[1],13.9%
same,inhibition,[2],-0.8%
same,inhibition,[3],69.7%
same,inhibition,[4],86.8%
same,inhibition,[5],87%
same,inhibition,[6],12.5%
same,inhibition,[7],-5.5%
same,inhibition,[8],13.7%
same,inhibition,[9],-5.8%
